Measured values from ChEMBL document CHEMBL1127058, “The synthesis and biochemical pharmacology of enantiomerically pure methylated oxotremorine derivatives” (J Med Chem, 1993).
Several values for one entry are separate records, joined by “and”; a condition that tells them apart may be missing. Equal entries are not always repeated.

Experiments:
[1] = molecular target: Muscarinic receptor M1 and M2 (Rattus norvegicus) (UniProt P08482+P10980); test: Ratio of [3H]QNB+GppNHp/[3H]-QNB; format: protein assay
[2] = molecular target: T1, Muscarinic acetylcholine receptor M2 (Rattus norvegicus, UniProt P10980); test: Binding affinity at [3H]CD radiolabeled muscarinic M2 receptor in rat cortex.; format: tissue-based
T1 sequence (P10980 whole entry): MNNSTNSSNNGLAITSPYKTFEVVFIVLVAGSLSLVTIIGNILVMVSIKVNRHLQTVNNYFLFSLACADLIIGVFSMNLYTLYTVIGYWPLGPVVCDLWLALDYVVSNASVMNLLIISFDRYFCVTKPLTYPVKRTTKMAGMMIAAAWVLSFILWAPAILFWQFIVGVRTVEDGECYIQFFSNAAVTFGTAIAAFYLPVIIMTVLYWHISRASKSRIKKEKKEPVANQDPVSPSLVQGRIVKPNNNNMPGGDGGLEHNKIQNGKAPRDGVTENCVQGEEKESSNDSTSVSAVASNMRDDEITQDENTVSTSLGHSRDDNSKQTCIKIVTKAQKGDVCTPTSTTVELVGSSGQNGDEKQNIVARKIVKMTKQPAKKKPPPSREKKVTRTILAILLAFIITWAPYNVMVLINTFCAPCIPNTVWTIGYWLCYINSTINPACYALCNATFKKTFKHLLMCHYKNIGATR
Summary of the method: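 Rat cortex (male Wistar, 200–250 g) homogenized in ice-cold 10 mM Na/K phosphate, pH 7.4, diluted 1:300; ~0.75 mg protein per 2.0 mL. [3H]CD 1 nM, 120 min at 25 °C. Filtration onto PEI-soaked GF/B filters, scintillation counting; Ki from one-site competitive fit.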

[3] = molecular target: T2, Muscarinic acetylcholine receptor M1 (Rattus norvegicus, UniProt P08482); test: Binding affinity at [3H]PZ radiolabeled muscarinic M1 receptor in rat cortex.; format: tissue-based
T2 sequence (P08482 whole entry): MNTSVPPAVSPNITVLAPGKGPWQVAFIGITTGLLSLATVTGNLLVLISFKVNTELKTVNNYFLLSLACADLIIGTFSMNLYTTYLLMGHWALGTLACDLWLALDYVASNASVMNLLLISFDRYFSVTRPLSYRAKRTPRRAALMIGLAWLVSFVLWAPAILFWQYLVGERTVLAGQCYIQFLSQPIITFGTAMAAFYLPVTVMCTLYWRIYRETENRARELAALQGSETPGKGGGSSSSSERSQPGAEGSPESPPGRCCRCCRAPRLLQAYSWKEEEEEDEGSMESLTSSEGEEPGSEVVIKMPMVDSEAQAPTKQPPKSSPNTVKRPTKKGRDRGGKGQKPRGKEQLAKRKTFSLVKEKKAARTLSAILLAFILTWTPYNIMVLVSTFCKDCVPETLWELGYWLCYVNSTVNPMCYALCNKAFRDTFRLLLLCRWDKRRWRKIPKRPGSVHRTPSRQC
Summary of the method: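 Male Wistar rat cerebral cortex homogenate in ice-cold 10 mM NaKPB pH 7.4, diluted 1:400 (~0.55 mg protein/2.0 mL). [3H]PZ 0.1 nM, 60 min at 25 °C. Filtered on PEI-treated GF/B, scintillation read; apparent Ki by one-site nonlinear regression; one or two determinations.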

[4] = molecular target: T1, Muscarinic acetylcholine receptor M2; test: Binding affinity at [3H]QNB radiolabeled muscarinic M2 receptor in rat heart.
Summary of the method: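 Rat heart (male Wistar) minced and Polytron-homogenized in 10 mM NaKPB pH 7.4, spun 4800g 15 min 4 °C, resuspended, gauze-filtered, diluted 1:750 (0.15–0.2 mg protein/2.0 mL). Filtration, scintillation; one-site Ki.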

[5] = molecular target: T1, Muscarinic acetylcholine receptor M2; test: Binding affinity at [3H]QNB radiolabeled muscarinic M2 receptor in rat cortex.; format: tissue-based
Summary of the method: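 Cortex from male Wistar rats homogenized in 10 mM NaKPB pH 7.4, diluted 1:3000 (~0.1 mg protein/2.0 mL).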

[6] = molecular target: T1, Muscarinic acetylcholine receptor M2; test: Binding affinity at [3H]QNB and GppNHp radiolabeled muscarinic M2 receptor in rat heart.
Summary of the method: (§1)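 Washed rat heart membranes (male Wistar; 4800g pellet, 1:750, 0.15–0.2 mg protein/2.0 mL) in 10 mM NaKPB pH 7.4 with Gpp(NH)p 10 μM final. Filter binding, scintillation counting; apparent Ki from one-site fit.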

[7] = molecular target: T1, Muscarinic acetylcholine receptor M2; test: Tested for binding affinity to [3H]QNB and GppNHp radiolabeled muscarinic M2 receptor in rat heart; summary of the method: as §1
[8] = molecular target: T3, Muscarinic acetylcholine receptor M2 (Rattus norvegicus) (UniProt P10980); test: Relative [3H]QNB and [3H]-CD binding to muscarinic M2 receptor
T3 sequence (whole entry): T1 sequence (P10980 whole entry)

[9] = Ratio of [3H]QNB+GppNHp/[3H]-PZ was determined
[10] = Ratio of [3H]QNB+/[3H]-PZ was determined

Row | Compound | Ratio [1] | Ki [2] [µM] | Ki [3] [µM] | Ki [4] [µM] | Ki [5] [µM] | Ki [6] [µM] | Ki [7] [µM] | Ratio [8] | Ratio [9] | Ratio [10]
1 | C[C@H]1CCN(CC#CCN(C)C)C1=O | 1.4 | 0.63 | 1080 | 21 | > 100 | 30 |  |  |  | 
2 | C[C@H]1CC(=O)N(CC#CC[N+](C)(C)C)C1 | 0.23 | 0.45 | 108 | 1.9 | > 100 |  | > 100 |  |  | 
3 | C[C@H]1CC(=O)N(CC#CCN2CCCC2)C1 |  | 1.5 | 0.51 | 3.8 | 2.3 | 6 |  | 1.6 |  | 
4 | C[N+](C)(C)CC#CCN1CCCC1=O [OXOTREMORINE METHIODIDE] |  | 0.00078 | 1.2 | 0.06 | 0.91 | 1.5 |  | 1200 |  | 
5 | C[C@@H]1CCN(CC#CCN2CCCC2)C1=O |  | 0.023 | 0.25 | 0.09 | 0.43 | 0.43 |  | 19 |  | 
6 | C[C@H]1CC(=O)N(CC#CCN(C)C)C1 | > 100 | > 10 | 15 | > 100 | 150 | > 100 |  |  |  | 
7 | C[C@@H]1CC(=O)N(CC#CC[N+](C)(C)C)C1 | 2.4 | 0.98 | > 109 | 21 | > 100 | 52 |  |  | 5.7 | 
8 | C[C@@H]1CC(=O)N(CC#CCN(C)C)C1 | > 100 | > 10 | > 100 | > 100 | > 1000 | > 100 |  |  |  | 
9 | C[C@H]1CCN(CC#CCN2CCCC2)C1=O | 32 | 0.055 | 2.2 | 0.11 | 2.9 | 3.3 |  |  | 1.5 | 
10 | C[C@@H]1CC(=O)N(CC#CCN2CCCC2)C1 | 2 | 2.5 | 1.3 | 13 | 4.7 | 27 |  | 1.9 | 21 | 
11 | CC1CCN(CC#CCN(C)C)C1=O (centres undefined) |  | 0.26 | 212 | 1.3 | 22 | 13 |  | 85 |  | 
12 | C[C@@H]1CCN(CC#CCN(C)C)C1=O |  | 0.071 | 6.8 | 0.24 | 8.9 | 9.3 |  | 125 |  | 
13 | CC1CCN(CC#CCN2CCCC2)C1=O (centres undefined) |  | 0.015 | 0.29 | 0.08 | 0.71 | 1.1 |  | 48 |  | 
14 | CN(C)CC#CCN1CCCC1=O |  | 0.0063 | 6.8 | 0.07 | 2.9 | 1.6 |  | 460 |  | 
15 | O=C1CCCN1CC#CCN1CCCC1 [OXOTREMORINE] |  | 0.0005 | 0.12 | 0.005 | 0.06 | 0.16 |  |  |  | 
16 | CC(=O)N(C)C(C)C#CCN1CCCC1 (centres undefined) | 2.5 and 5.1 and 1.8 | 0.004 | 0.04 | 0.07 | 0.08 |  | 0.18 | 19.5 |  | 
17 | O=C1CCCN1CC#CCN1CCCCC1 | 5 | 0.056 | 0.13 | 0.07 | 0.12 | 0.35 |  | 2.2 | 2.7 | 0.54
